PKA-R2B act: activators of PKA-R2B holoenzyme, primary screen, biochemical, fluorescence polarization, Cy5-IP20, human; cAMP-dependent protein kinase catalytic subunit beta (Homo sapiens) + cAMP-dependent …; PKA-R2B holoenzyme dissociation; R2B truncated from residue 108, S112A mutant; 0% DMSO only, 100% 113 µM cGMP; activation, % at 11.4 µM; 0.079% of 340,000 active;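 active = activation above a cutoff set at the mean over all compounds plus 3 SD, cut at about 18% in these data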;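 note: higher means more holoenzyme dissociation and a rise in polarization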
Target sequence (P31323 whole entry, looked up, other chains not shown, the tested form may be a part): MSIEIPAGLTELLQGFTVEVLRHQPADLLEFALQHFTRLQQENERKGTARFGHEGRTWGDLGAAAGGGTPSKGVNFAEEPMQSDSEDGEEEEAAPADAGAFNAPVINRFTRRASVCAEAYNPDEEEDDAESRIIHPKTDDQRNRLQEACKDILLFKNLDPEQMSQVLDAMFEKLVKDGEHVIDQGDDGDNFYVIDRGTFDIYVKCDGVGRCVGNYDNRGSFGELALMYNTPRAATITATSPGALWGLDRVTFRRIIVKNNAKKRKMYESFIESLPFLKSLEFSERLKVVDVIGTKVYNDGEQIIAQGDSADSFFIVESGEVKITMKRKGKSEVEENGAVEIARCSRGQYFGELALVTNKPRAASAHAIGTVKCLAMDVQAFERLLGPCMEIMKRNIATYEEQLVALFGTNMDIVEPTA
PKA-R1A activ: activators of PKA-R1A holoenzyme, primary screen, biochemical, fluorescence polarization, Cy5-IP20, bovine R1A, mouse PKAc | AID 504707, 2011 | 0.083% of 340,000 active | cAMP-dependent protein kinase type I-alpha regulatory subunit (Bos taurus) + … | PKA-R1A dissociation; scaled: DMSO 0%, 113 µM cGMP 100% | activation, % at 11.4 µM;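 active = percent activation above the mean of all tested compounds plus 3 SD, cut at about 19% in these data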;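 note: higher means more PKAc released from R1A so a rise in polarization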
NR2E3 ag-1: NR2E3 agonists in two-hybrid cells, primary screen, cell-based, luminescence, CHO-S, Gal4-NCOR/VP16-NR2E3. inhibition of corepressor binding, % at 3.98 µM. luciferase. 0.35% of 360,000 active;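 active = inhibition above the mean of all tested compounds plus 3 SD, cut at about 70% in these data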;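 note: 0% = DMSO with NR2E3 transfected cells and 100% = cells lacking NR2E3 construct; higher means lower luciferase signal from less NR2E3 corepressor binding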
NR2E3 ag-2: inhibitors of NR2E3-RetCOR corepressor binding, primary screen, NR2E3 agonist project, biochemical, TR-FRET, GST-NR2E3, biotin-RetCOR; 1536-well; inhibition of corepressor binding, % at 4.78 µM; 0.12% of 320,000 active; AID 2300, 2010;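 active = percent inhibition above the cutoff of mean plus 3 SD of all tested compounds, set per screening campaign, cut at about 20% in these data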;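 note: 0% = DMSO wells and 100% = biotin wells as full block of FRET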
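Test system – NR2E3–RetCOR corepressor complex · Quantity – NR2E3 fusion 1.35 nM · Buffer or medium – Tris pH 7.5 · Incubation – Compound–protein incubation for 5 h at 4 °C · Technique – TR-FRET, Eu(K)-anti-GST donor, streptavidin-D2 acceptor, ex 340, em 617/671 nm · Evaluation – percent inhibition of 671/617 nm emission ratio versus biotin and DMSO controls · Plate – 1536-well format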
NR1D1 modulator: modulators of Rev-erb alpha DNA binding, primary screen, biochemical, FITC-DNA, fluorescence polarization, uHTS; activity, % at 10 µM; AID 1259318, 2017; Rev-erbα–FITC-DNA binding, 90 min; 0.79% of 370,000 active; Nuclear receptor subfamily 1 group D member 1 (Homo sapiens), P20393;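 active = activity above about 14%, limit read from the data; passing the limit was not always enough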;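 note: 0% = DMSO wells with 35 nM protein and 100% = DMSO wells with 750 nM protein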
PG9 binder: binders of HIV-1 gp120 antibody PG9, primary screen, biochemical, TR-FRET; HIV-1 gp120 / PG9 antibody interaction; TR-FRET gp120-PG9 antibody binding; inhibition, % at 6.7 µM; 0.43% of 360,000 active; in the data active = inhibition above about 8.5%
NR2E3 ag confirm: NR2E3 agonists, confirmation, biochemical, TR-FRET; shares compounds with NR2E3 ag-2; cell-free NR2E3 corepressor release, 5 h; activation (reported as inhibition), % at 3.98 µM; 39% of 360 active; AID 2379, 2010; in the data active = activation above about 20%
PPARg-NCOR2 ag: agonists of PPARg-NCOR2 corepressor interaction, counter-screen for NR2E3 agonist project, biochemical, TR-FRET; TR-FRET PPARg-NCOR2 coregulator interaction; shares compounds with NR2E3 ag-2; AID 504787, 2011; 45% of 360 active; inhibition, % at 3.98 µM; in the data active = inhibition above about 20%;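 note: 0% = DMSO vehicle and 100% = wells without protein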
PG9 bind confirm: binders of anti-gp120 antibody PG9, confirmation, biochemical, TR-FRET; shares compounds with PG9 binder; TR-FRET PG9 antibody binding; inhibition, % at 6.7 µM; 90% of 1,500 active; AID 651571, 2012; in the data active = inhibition above about 9%
PGV04 counter: binders of control antibody PGV04, counter-screen for PG9 antibody binder project, biochemical, TR-FRET, distinct HIV envelope site; 95% of 1,500 active; shares compounds with PG9 binder; AID 651604, 2012; TR-FRET PGV04 antibody-gp120 binding; inhibition, % at 6.7 µM; in the data active = inhibition above about 9.5%
PG9 binder DR: small-molecule binders of antibody PG9, dose response, biochemical, TR-FRET, HIV-1 gp120 antibody. IC50, µM. AID 651848, 2012. shares compounds with PG9 binder. TR-FRET PG9 antibody-gp120 binding inhibition. 95 tested, under 10 active; in the data active = IC50 below about 10 µM
PGV04 binding DR: binders of control antibody PGV04, dose response, counter-screen for PG9 antibody binder project, biochemical, TR-FRET, distinct HIV envelope site; IC50, µM; AID 651937, 2012; TR-FRET binding to control antibody PGV04; 20% of 95 active; shares compounds with PG9 binder
PG126 DR counter: binders of control antibody PG126, dose response, counter-screen for PG9 antibody binder project, biochemical, TR-FRET, distinct HIV envelope site; IC50, µM; 20% of 95 active; TR-FRET binding to antibody PG126, counterscreen; AID 651939, 2012; shares compounds with PG9 binder
Numbers without * were called inactive; i = inactive; . = no result shown. Rows were chosen to be rich in hits. Some 1.6% of all compounds tested hit in one or more screens of this group. Cut-off read from the data, not from the text of the source, unless noted: active = IC50 below about 9 µM; inactive = the rest.

SMILES	PKA-R2B act	PKA-R1A activ	NR2E3 ag-1	NR2E3 ag-2	NR1D1 modulator	PG9 binder	NR2E3 ag confirm	PPARg-NCOR2 ag	PG9 bind confirm	PGV04 counter	others
O=C(Nc1ccc(-c2nc3ccccc3s2)cc1)C1=COCCO1	-11	-9	-131	3	9	0	.	.	.	.
CCCOc1cccc(C2C(C(=O)c3cc4ccccc4o3)=C(O)C(=O)N2c2cc(C)on2)c1 (configuration not stated)	-7	-10	-9	24*	2	18*	34*	36*	24*	38*
NC(=O)c1ccc(NC(=O)COC(=O)c2n[nH]c3ccccc23)cc1	-4	-15	4	2	-5	-2	.	.	.	.
COc1ccc2ccccc2c1C=NNC(=O)CN1CCN(Cc2ccccc2)CC1	.	.	.	.	0	.	.	.	.	.
CC(=O)NC(CSc1cc(C)nc2ccc(Br)cc12)C(=O)O (configuration not stated)	7	-3	-22	25*	2	21*	11	67*	34*	50*
COc1cccc2cc(C(=O)C3=C(O)C(=O)N(CCN4CCOCC4)C3c3cccc(Cl)c3)oc12 (configuration not stated)	-3	0	-10	28*	4	18*	13	17	27*	38*
Cc1ccc(C2C(C(=O)c3cc4ccccc4o3)=C(O)C(=O)N2CCN2CCOCC2)cc1 (configuration not stated)	-3	8	-4	20*	1	10*	25*	25*	27*	35*
CC1(C)Oc2ccc3ccc(=O)oc3c2[C@H](O)[C@H]1O	-9	3	-20	5	6	0	.	.	.	.
Cc1cc(-c2ccc(Cl)cc2)c(C#N)c(N)n1	0	1	-33	39*	20	55*	26*	26*	64*	80*
FC(F)(F)c1ccccc1Cc1c(-c2ccco2)nc2c3ccccc3ccn12	.	.	.	.	-6	-1	.	.	.	.
O=C(C1=C(O)C(=O)N(CCN2CCOCC2)C1c1cccc(F)c1)c1cc2ccccc2o1 (configuration not stated)	-10	-2	-13	33*	0	24*	20*	25*	34*	45*
COc1cccc(C2C(C(=O)c3cc4ccccc4o3)=C(O)C(=O)N2c2cc(C)on2)c1OC (configuration not stated)	-5	-4	0	24*	4	19*	25*	18	27*	43*
COc1cccc(CNC(=O)COC(=O)/C(C#N)=C/c2ccc(N(C)C)cc2)c1	-9	-3	-21	31*	-3	21*	36*	35*	36*	51*
N[C@@H](CS)C(=O)O	.	.	.	.	0	.	.	.	.	.
S=c1[nH]c2ccccc2n2cccc12	-9	-2	-13	29*	9	23*	8	7	17*	15*	PG9 binder DR=i;PGV04 binding DR=i;PG126 DR counter=i
O=c1[nH]c(CSc2nc(-c3ccccc3)cs2)nc2ccccc12	-2	-14	30	-1	1	2	.	.	.	.
CN(C)c1ccc(/C=N\NC(=O)c2cccc(S(=O)(=O)N(C)C)c2)cc1	.	.	.	.	-4	.	.	.	.	.
CCOC(=O)[C@]12CCCC=C1N(Cc1ccc(OC)cc1)C(=O)[C@@H]2CC(=O)N1CCN(C(=O)c2ccco2)CC1	.	.	.	.	2	.	.	.	.	.
Cc1cc(N2C(=O)C(O)=C(C(=O)c3cc4ccccc4o3)C2c2cccc(Br)c2)no1 (configuration not stated)	-1	-14	31	38*	4	38*	48*	46*	43*	56*
CN(C)CCCN1C(=O)C(O)=C(C(=O)c2cc3ccccc3o2)C1c1ccccc1 (configuration not stated)	-14	-16	-18	30*	2	36*	27*	28*	37*	55*
CCOC(=O)Cn1cc(CN2CCS(=O)(=O)N(Cc3ccccc3)C(C(=O)OC)C2)nn1 (configuration not stated)	.	.	.	.	5	.	.	.	.	.
